Measurements as given in ChEMBL document CHEMBL4196161, “Lead Optimization of 5-Aryl Benzimidazolone- and Oxindole-Based AMPA Receptor Modulators Selective for TARP γ-8” (ACS Med Chem Lett, 2018).
In brackets after ≈: the same amount, converted by molar mass.

Assays:
Rattus norvegicus [1] = assay: Hepatotoxicity in Sprague-Dawley rat assessed as necrosis at 20 to 60 mg/kg, po measured after 14 days by histological analysis; type: toxicity, organism-based; conditions: in vivo, 336 h
Procedure, shortened: (§1)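 Repeat-dose toleration study in rats over 14 days at 20 and 60 mg/kg/day; CNS observations recorded and liver assessed by histological analysis.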

Rattus norvegicus [2] = assay: Ex vivo receptor occupancy at GluA/TARPgamma8 in po dosed Sprague-Dawley rat assessed as brain concentration causing 50% reduction in [3H]JNJ-56022486 receptor labeling in hippocampus at Tmax by autoradiography; type: functional, organism-based
Procedure, shortened: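 Oral dose–response in Sprague–Dawley rats, n = 3/dose (8 doses in one study; vehicle 0.5% HPMC or 20% HP-β-CD); hippocampal occupancy measured at Tmax by ex vivo autoradiography using [3H]-12; EC50 expressed against plasma (ng/mL) or brain (ng/g) exposure, ED50 against dose.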

[3] = Apparent permeability across basolateral to apical side in MDCK-MDR1 cells at 5 uM measured after 60 mins by LC-MS/MS analysis; type: ADME, cell-based, Canis lupus familiaris; conditions: dog
Procedure, shortened: (§2)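 Bidirectional apparent permeability measured in Madin–Darby canine kidney cells transfected with the MDR1 (P-gp) gene; Papp reported in ×10–6 cm/s.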

Rattus norvegicus [4] = assay: Toxicity in po dosed Sprague-Dawley rat assessed as effect on central nervous system functions measured after 14 days; type: organism-based; conditions: in vivo, 336 h; procedure, shortened: as §1
[5] = Protein binding in human plasma assessed as unbound fraction at 1 uM measured after 6 hrs by equilibrium dialysis method; type: ADME, cell-free
Procedure, shortened: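 Human or rat plasma protein binding at 1 μM compound, expressed as fraction unbound (fub).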

[6] = Thermodynamic solubility of the compound in fasted state simulated intestinal fluid at pH 6.5 incubated under stirred condition for 3 days; conditions: read-out: Therm_solubility
Rattus norvegicus [7] = assay: Ex vivo receptor occupancy at GluA/TARPgamma8 Sprague-Dawley rat assessed as plasma concentration causing 50% reduction in [3H]JNJ-56022486 receptor labeling in hippocampus po measured after 10 mins by autoradiography
Rattus norvegicus [8] = assay: Ex vivo receptor occupancy at GluA/TARPgamma8 in po dosed Sprague-Dawley rat assessed as reduction in [3H]JNJ-56022486 receptor labeling in hippocampus measured within 10 mins by autoradiography; type: functional
[9] = Half life in Sprague-Dawley rat at 1 mg/kg, iv administered as single dose by LC-MS/MS analysis; type: ADME, organism-based; conditions: in vivo
Procedure, shortened: (§3)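 Single 1 mg/kg i.v. dose as a solution to Sprague–Dawley rats (n = 3/group); vehicle 20% HP-β-CD in one study series, 1:1 PEG400/H2O in the other; plasma PK parameters derived.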

[10] = Ratio of unbound brain to plasma concentration in Sprague-Dawley rat at 1 mg/kg, iv or 5 mg/kg, po administered as single dose by LC-MS/MS analysis; type: ADME, organism-based; conditions: brain and plasma, read-out: K(p,uu,brain)
[11] = Apparent permeability across apical to basolateral side in MDCK-MDR1 cells at 5 uM measured after 60 mins by LC-MS/MS analysis; type: ADME, cell-based, Canis lupus familiaris; conditions: dog; procedure, shortened: as §2
[12] = Cmax in Sprague-Dawley rat at 5 mg/kg, po administered as single dose by LC-MS/MS analysis; type: ADME, organism-based; design: dose 5 mg/kg, route oral; conditions: in vivo
Procedure, shortened: (§4)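 Sprague–Dawley rats (n = 3/group) given compound as a solution in 20% HP-β-CD, 1 mg/kg i.v. and 5 mg/kg p.o.; plasma pharmacokinetics derived from these arms.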

[13] = Clearance in Sprague-Dawley rat at 1 mg/kg, iv administered as single dose by LC-MS/MS analysis; type: ADME, organism-based; conditions: in vivo; procedure, shortened: as §3
[14] = Oral bioavailability in Sprague-Dawley rat at 5 mg/kg administered as single dose by LC-MS/MS analysis; type: ADME, organism-based; conditions: in vivo; procedure, shortened: as §4
[15] = Volume of distribution at steady state in Sprague-Dawley rat at 1 mg/kg, iv or 5 mg/kg, po administered as single dose by LC-MS/MS analysis; type: ADME, organism-based; conditions: in vivo, read-out: Vdss; procedure, shortened: as §3
[16] = Thermodynamic solubility of the compound in simulated gastric fluid at pH 1.6 incubated under stirred condition for 3 days; type: physicochemical; conditions: read-out: Therm_solubility
Procedure, shortened: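 Thermodynamic solubility (μM) determined in simulated gastric fluid at pH 1.6 and in fasted state simulated intestinal fluid at pH 6.5.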

SMILES: O=c1[nH]c2ccc(-c3c(Cl)cccc3OC(F)(F)F)cc2[nH]1
- Activity (Rattus norvegicus [1]): Toxic
- EC50 (Rattus norvegicus [2]): 545 ng/g
- Papp B→A at 1 h, 5 µM [3]: 24 ×10⁻⁶ cm/s
- Activity (Rattus norvegicus [4]): Non-Toxic
- fraction unbound at 6 h, 1 µM [5]: 0.3
- solubility thermodynamic at 72 h [6]: 74 µM (≈ 24.3 µg/mL)
- EC50 (Rattus norvegicus [7]): 0.145 µg/mL (≈ 0.441 µM)
- ED50 (Rattus norvegicus [8]): 0.5 mg/kg
- half-life [9]: 5.8 h
- Kp uu [10]: 0.6
- Papp A→B at 1 h, 5 µM [11]: 22 ×10⁻⁶ cm/s
- Cmax [12]: 1030 ng/mL
- clearance [13]: 6.9 mL/min/kg
- bioavailability [14]: 133%
- Vd [15]: 3.3 L/kg
- solubility thermodynamic at 72 h [16]: < 4 µM
